# Test results from ChEMBL document CHEMBL3853327 (J Med Chem, 2016).
# Tested on: Human immunodeficiency virus 1
# Experiment: Antiviral activity against HIV1 3B harboring reverse transcriptase Y188L mutant infected in human MT4 cells assessed as protection against virus induced cytotoxicity after 5 days by MTT assay
# Format: functional, cell-based
# Conditions: Human immunodeficiency virus 1, 3B, MT4, 120 h
# In short: (§1)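 MTT cytopathicity assay in MT-4 cells (6 × 10^5 cells/mL). Compounds serially diluted 5-fold in triplicate wells, run in parallel on infected and mock-infected cells. Virus added at 100−300 CCID50 per well. Viability read spectrophotometrically at 540 and 690 nm after 5 days, using the median OD of three wells. EC50 is the concentration giving 50% protection from viral cytopathogenicity.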
row,SMILES,EC50 [nM]
1,Cc1cc(C#N)cc(C)c1Oc1nc(NC2CCN(Cc3cccc(S(N)(=O)=O)c3)CC2)nc2ccsc12,12.8

# Tested on: not listed separately
# Experiment: Selectivity index, ratio of CC50 for human mock-infected MT4 cells to EC50 for HIV1 3B harboring reverse transcriptase Y188L mutant infected in human MT4 cells
# Format: toxicity, cell-based
# Conditions: MT4 cells (mock-infected for CC50, HIV-1 infected for EC50)
# In short: (§2)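 Selectivity index is CC50/EC50. CC50 is the concentration that reduces OD540 of mock-infected MT-4 cells by 50% in the 5-day MTT assay. EC50 is the 50% protection from virus-induced cytopathicity, measured in parallel on infected wells.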
row,SMILES,selectivity ratio
1,Cc1cc(C#N)cc(C)c1Oc1nc(NC2CCN(Cc3cccc(S(N)(=O)=O)c3)CC2)nc2ccsc12,> 17800

# Tested on: not listed separately
# Experiment: Cytotoxicity against human mock-infected MT4 cells assessed as reduction in cell viability after 5 days by MTT assay
# Format: toxicity, cell-based
# Conditions: not given
# In short: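 Mock-infected MT-4 cells (6 × 10^5 cells/mL at seeding) with serial 5-fold compound dilutions in triplicate wells. Viability read by MTT after 5 days, absorbance at 540 and 690 nm, median OD of three wells. CC50 is the concentration reducing OD540 of mock-infected cells by 50%.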
row,SMILES,CC50 at 120 h [µM]
1,Cc1ccccc1CN1CCC(Nc2nc(Oc3c(C)cc(C#N)cc3C)c3sccc3n2)CC1,10.4
2,Nc1ccn([C@@H]2CS[C@H](CO)O2)c(=O)n1 [LAMIVUDINE],> 87.2
3,Cc1cc(C#N)cc(C)c1Oc1nc(NC2CCN(Cc3ccccc3F)CC2)nc2ccsc12,189
4,Cc1cc(C#N)cc(C)c1Oc1nc(NC2CCN(Cc3cccc(C#N)c3)CC2)nc2ccsc12,4.52
5,Cc1cc(C#N)cc(C)c1Oc1nc(NC2CCN(Cc3ccc([N+](=O)[O-])cc3)CC2)nc2ccsc12,4.66
6,Cc1cc(C#N)cc(C)c1Oc1nc(NC2CCN(Cc3ccc(C#N)cc3)CC2)nc2ccsc12,5.36
7,Cc1cc(C#N)cc(C)c1Oc1nc(NC2CCN(Cc3ccc(F)cc3F)CC2)nc2ccsc12,4.08
8,Cc1cc(C#N)cc(C)c1Oc1nc(NC2CCN(Cc3cccc(S(N)(=O)=O)c3)CC2)nc2ccsc12,> 228
9,CC(C)Nc1cccnc1N1CCN(C(=O)c2cc3cc(NS(C)(=O)=O)ccc3[nH]2)CC1 [DELAVIRDINE],> 43.8

# Tested on: Human immunodeficiency virus 1
# Experiment: Antiviral activity against HIV1 3B harboring reverse transcriptase F227L/V106A double mutant infected in human MT4 cells assessed as protection against virus induced cytotoxicity after 5 days by MTT assay
# Format: functional, cell-based
# Conditions: Human immunodeficiency virus 1, 3B, MT4, 120 h
# In short: as §1
row,SMILES,EC50 [nM]
1,Cc1cc(C#N)cc(C)c1Oc1nc(NC2CCN(Cc3cccc(S(N)(=O)=O)c3)CC2)nc2ccsc12,8.5

# Tested on: not listed separately
# Experiment: Selectivity index, ratio of CC50 for human mock-infected MT4 cells to EC50 for HIV1 3B harboring reverse transcriptase F227L/V106A double mutant infected in human MT4 cells
# Format: toxicity, cell-based
# Conditions: MT4 cells (mock-infected for CC50, HIV-1 infected for EC50)
# In short: as §2
row,SMILES,selectivity ratio
1,Cc1cc(C#N)cc(C)c1Oc1nc(NC2CCN(Cc3cccc(S(N)(=O)=O)c3)CC2)nc2ccsc12,> 26700

# Tested on: not listed separately
# Experiment: Selectivity index, ratio of CC50 for human mock-infected MT4 cells to EC50 for HIV1 3B harboring reverse transcriptase L100I mutant infected in human MT4 cells
# Format: toxicity, cell-based
# Conditions: MT4 cells (mock-infected for CC50, HIV-1 infected for EC50)
# In short: as §2
row,SMILES,selectivity ratio
1,Cc1cc(C#N)cc(C)c1Oc1nc(NC2CCN(Cc3cccc(S(N)(=O)=O)c3)CC2)nc2ccsc12,> 8030

# Tested on: Human immunodeficiency virus 1
# Experiment: Antiviral activity against wild type HIV1 3B harboring reverse transcriptase infected in human MT4 cells assessed as protection against virus induced cytotoxicity after 5 days by MTT assay
# Format: functional, cell-based
# Conditions: Human immunodeficiency virus 1, 3B, MT4, 120 h
# In short: as §1, with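 “wells.” for “wells. EC50 is the concentration giving 50% protection from viral cytopathogenicity.”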
row,SMILES,EC50 [nM]
1,Cc1ccccc1CN1CCC(Nc2nc(Oc3c(C)cc(C#N)cc3C)c3sccc3n2)CC1,9.4
2,Cc1cc(C#N)cc(C)c1Oc1nc(NC2CCN(Cc3ccccc3F)CC2)nc2ccsc12,8.23
3,Cc1cc(C#N)cc(C)c1Oc1nc(NC2CCN(Cc3cccc(C#N)c3)CC2)nc2ccsc12,4.14
4,Cc1cc(C#N)cc(C)c1Oc1nc(NC2CCN(Cc3ccc([N+](=O)[O-])cc3)CC2)nc2ccsc12,7.57
5,Cc1cc(C#N)cc(C)c1Oc1nc(NC2CCN(Cc3ccc(C#N)cc3)CC2)nc2ccsc12,5.86
6,Cc1cc(C#N)cc(C)c1Oc1nc(NC2CCN(Cc3ccc(F)cc3F)CC2)nc2ccsc12,22
7,Cc1cc(C#N)cc(C)c1Oc1nc(NC2CCN(Cc3cccc(S(N)(=O)=O)c3)CC2)nc2ccsc12,2.4

# Tested on: Human immunodeficiency virus 1
# Experiment: Antiviral activity against HIV1 3B harboring reverse transcriptase K103N mutant infected in human MT4 cells assessed as protection against virus induced cytotoxicity after 5 days by MTT assay
# Format: functional, cell-based
# Conditions: Human immunodeficiency virus 1, 3B, MT4, 120 h
# In short: as §1
row,SMILES,EC50 [nM]
1,Cc1cc(C#N)cc(C)c1Oc1nc(NC2CCN(Cc3cccc(S(N)(=O)=O)c3)CC2)nc2ccsc12,≤ 7.6

# Tested on: Human immunodeficiency virus 1
# Experiment: Antiviral activity against HIV1 3B harboring reverse transcriptase E138K mutant infected in human MT4 cells assessed as protection against virus induced cytotoxicity after 5 days by MTT assay
# Format: functional, cell-based
# Conditions: Human immunodeficiency virus 1, 3B, MT4, 120 h
# In short: as §1
row,SMILES,EC50 [nM]
1,Cc1cc(C#N)cc(C)c1Oc1nc(NC2CCN(Cc3cccc(S(N)(=O)=O)c3)CC2)nc2ccsc12,6.5

# Tested on: not listed separately
# Experiment: Antiviral activity against HIV2 ROD harboring reverse transcriptase infected in human MT4 cells assessed as protection against virus induced cytotoxicity after 5 days by MTT assay
# Format: functional, cell-based, Human immunodeficiency virus type 2 (ISOLATE ROD)
# Conditions: Human immunodeficiency virus 2, MT4, 120 h
# In short: as §1
row,SMILES,EC50 [µM]
1,Cc1ccccc1CN1CCC(Nc2nc(Oc3c(C)cc(C#N)cc3C)c3sccc3n2)CC1,> 10.4
2,Nc1ccn([C@@H]2CS[C@H](CO)O2)c(=O)n1 [LAMIVUDINE],8.79
3,Cc1cc(C#N)cc(C)c1Oc1nc(NC2CCN(Cc3ccccc3F)CC2)nc2ccsc12,> 189
4,Cc1cc(C#N)cc(C)c1Oc1nc(NC2CCN(Cc3cccc(C#N)c3)CC2)nc2ccsc12,> 4.53
5,Cc1cc(C#N)cc(C)c1Oc1nc(NC2CCN(Cc3ccc([N+](=O)[O-])cc3)CC2)nc2ccsc12,> 4.66
6,Cc1cc(C#N)cc(C)c1Oc1nc(NC2CCN(Cc3ccc(C#N)cc3)CC2)nc2ccsc12,> 5.37
7,Cc1cc(C#N)cc(C)c1Oc1nc(NC2CCN(Cc3ccc(F)cc3F)CC2)nc2ccsc12,> 4.08
8,Cc1cc(C#N)cc(C)c1Oc1nc(NC2CCN(Cc3cccc(S(N)(=O)=O)c3)CC2)nc2ccsc12,> 228

# Tested on: not listed separately
# Experiment: Selectivity index, ratio of CC50 for human mock-infected MT4 cells to EC50 for HIV1 3B harboring reverse transcriptase K103N mutant infected in human MT4 cells
# Format: toxicity, cell-based
# Conditions: MT4 cells (mock-infected for CC50, HIV-1 infected for EC50)
# In short: as §2
row,SMILES,selectivity ratio
1,Cc1cc(C#N)cc(C)c1Oc1nc(NC2CCN(Cc3cccc(S(N)(=O)=O)c3)CC2)nc2ccsc12,> 30100

# Tested on: not listed separately
# Experiment: Selectivity index, ratio of CC50 for human mock-infected MT4 cells to EC50 for wild type HIV1 3B harboring reverse transcriptase infected in human MT4 cells
# Format: toxicity, cell-based
# Conditions: MT4 cells (mock-infected for CC50, HIV-1 infected for EC50)
# In short: as §2
row,SMILES,selectivity ratio
1,Cc1ccccc1CN1CCC(Nc2nc(Oc3c(C)cc(C#N)cc3C)c3sccc3n2)CC1,1100
2,Nc1ccn([C@@H]2CS[C@H](CO)O2)c(=O)n1 [LAMIVUDINE],> 39
3,Cc1cc(C#N)cc(C)c1Oc1nc(NC2CCN(Cc3ccccc3F)CC2)nc2ccsc12,23000
4,Cc1cc(C#N)cc(C)c1Oc1nc(NC2CCN(Cc3cccc(C#N)c3)CC2)nc2ccsc12,1090
5,Cc1cc(C#N)cc(C)c1Oc1nc(NC2CCN(Cc3ccc([N+](=O)[O-])cc3)CC2)nc2ccsc12,615
6,Cc1cc(C#N)cc(C)c1Oc1nc(NC2CCN(Cc3ccc(C#N)cc3)CC2)nc2ccsc12,914
7,Cc1cc(C#N)cc(C)c1Oc1nc(NC2CCN(Cc3ccc(F)cc3F)CC2)nc2ccsc12,185
8,Cc1cc(C#N)cc(C)c1Oc1nc(NC2CCN(Cc3cccc(S(N)(=O)=O)c3)CC2)nc2ccsc12,> 96000
9,CC(C)Nc1cccnc1N1CCN(C(=O)c2cc3cc(NS(C)(=O)=O)ccc3[nH]2)CC1 [DELAVIRDINE],> 67

# Tested on: Human immunodeficiency virus 1
# Experiment: Antiviral activity against HIV1 3B harboring reverse transcriptase L100I mutant infected in human MT4 cells assessed as protection against virus induced cytotoxicity after 5 days by MTT assay
# Format: functional, cell-based
# Conditions: Human immunodeficiency virus 1, 3B, MT4, 120 h
# In short: as §1
row,SMILES,EC50 [nM]
1,Cc1cc(C#N)cc(C)c1Oc1nc(NC2CCN(Cc3cccc(S(N)(=O)=O)c3)CC2)nc2ccsc12,28.4

# Tested on: not listed separately
# Experiment: Selectivity index, ratio of CC50 for human mock-infected MT4 cells to EC50 for HIV1 3B harboring reverse transcriptase Y181C mutant infected in human MT4 cells
# Format: toxicity, cell-based
# Conditions: MT4 cells (mock-infected for CC50, HIV-1 infected for EC50)
# In short: as §2
row,SMILES,selectivity ratio
1,Cc1cc(C#N)cc(C)c1Oc1nc(NC2CCN(Cc3cccc(S(N)(=O)=O)c3)CC2)nc2ccsc12,> 10900

# Tested on: not listed separately
# Experiment: Selectivity index, ratio of CC50 for human mock-infected MT4 cells to EC50 for HIV1 3B harboring reverse transcriptase E138K mutant infected in human MT4 cells
# Format: toxicity, cell-based
# Conditions: MT4 cells (mock-infected for CC50, HIV-1 infected for EC50)
# In short: as §2
row,SMILES,selectivity ratio
1,Cc1cc(C#N)cc(C)c1Oc1nc(NC2CCN(Cc3cccc(S(N)(=O)=O)c3)CC2)nc2ccsc12,> 35200

# Tested on: Human immunodeficiency virus 1
# Experiment: Antiviral activity against HIV1 RES056 harboring reverse transcriptase K103N/Y181C double mutant infected in human MT4 cells assessed as protection against virus induced cytotoxicity after 5 days by MTT assay
# Format: functional, cell-based
# Conditions: Human immunodeficiency virus 1, RES056, MT4, 120 h
# In short: as §1, with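 “wells.” for “wells. EC50 is the concentration giving 50% protection from viral cytopathogenicity.”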
row,SMILES,EC50 [nM]
1,Cc1ccccc1CN1CCC(Nc2nc(Oc3c(C)cc(C#N)cc3C)c3sccc3n2)CC1,780
2,Cc1cc(C#N)cc(C)c1Oc1nc(NC2CCN(Cc3ccccc3F)CC2)nc2ccsc12,24200
3,Cc1cc(C#N)cc(C)c1Oc1nc(NC2CCN(Cc3cccc(C#N)c3)CC2)nc2ccsc12,360
4,Cc1cc(C#N)cc(C)c1Oc1nc(NC2CCN(Cc3ccc([N+](=O)[O-])cc3)CC2)nc2ccsc12,520
5,Cc1cc(C#N)cc(C)c1Oc1nc(NC2CCN(Cc3ccc(C#N)cc3)CC2)nc2ccsc12,440
6,CC(C)Nc1cccnc1N1CCN(C(=O)c2cc3cc(NS(C)(=O)=O)ccc3[nH]2)CC1 [DELAVIRDINE],> 43800

# Tested on: not listed separately
# Experiment: Selectivity index, ratio of CC50 for human mock-infected MT4 cells to EC50 for HIV1 RES056 harboring reverse transcriptase K103N/Y181C double mutant infected in human MT4 cells
# Format: toxicity, cell-based
# Conditions: MT4 cells (mock-infected for CC50, HIV-1 infected for EC50)
# In short: as §2
row,SMILES,selectivity ratio
1,Cc1ccccc1CN1CCC(Nc2nc(Oc3c(C)cc(C#N)cc3C)c3sccc3n2)CC1,13
2,Cc1cc(C#N)cc(C)c1Oc1nc(NC2CCN(Cc3ccccc3F)CC2)nc2ccsc12,8
3,Cc1cc(C#N)cc(C)c1Oc1nc(NC2CCN(Cc3cccc(C#N)c3)CC2)nc2ccsc12,13
4,Cc1cc(C#N)cc(C)c1Oc1nc(NC2CCN(Cc3ccc([N+](=O)[O-])cc3)CC2)nc2ccsc12,9
5,Cc1cc(C#N)cc(C)c1Oc1nc(NC2CCN(Cc3ccc(C#N)cc3)CC2)nc2ccsc12,12
6,Cc1cc(C#N)cc(C)c1Oc1nc(NC2CCN(Cc3ccc(F)cc3F)CC2)nc2ccsc12,< 1
7,Cc1cc(C#N)cc(C)c1Oc1nc(NC2CCN(Cc3cccc(S(N)(=O)=O)c3)CC2)nc2ccsc12,> 120

# Tested on: Human immunodeficiency virus 1
# Experiment: Antiviral activity against HIV1 3B harboring reverse transcriptase Y181C mutant infected in human MT4 cells assessed as protection against virus induced cytotoxicity after 5 days by MTT assay
# Format: functional, cell-based
# Conditions: Human immunodeficiency virus 1, 3B, MT4, 120 h
# In short: as §1, with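 “wells.” for “wells. EC50 is the concentration giving 50% protection from viral cytopathogenicity.”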
row,SMILES,EC50 [nM]
1,Cc1cc(C#N)cc(C)c1Oc1nc(NC2CCN(Cc3cccc(S(N)(=O)=O)c3)CC2)nc2ccsc12,20.9
